Here are results for four molecules from PMC3460462 (The Journal of Biological Chemistry, 2012).

Ends that are not written are not given here.

Format in all cases: cell-based
Experiment [1] deals with all other family members (hFPR3, vomeronasal Fprs). Kind of experiment: Single-cell resolution Ca2+ imaging, all other Fpr family members. Conditions: 9 μM fMLF; single-cell Fura-2 Ca2+ imaging. An outline of the steps:
(§1)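 Single-cell Ca2+ imaging on a Pathway Bioimager. HEK293T PEAKrapid cells cotransfected with receptor, Gα16 and EGFP plasmid (1/10) and loaded with Fura-2/AM. […] C1 buffer application served as mechanical control, with buffer-responding cells excluded; 30 μM ATP checked viability. Mock-transfected cells were the negative control, and responding cells were counted.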

In experiment [2] the target is T1, mFpr2 (Mus musculus, UniProt O88536).
T1 sequence (O88536 1-351): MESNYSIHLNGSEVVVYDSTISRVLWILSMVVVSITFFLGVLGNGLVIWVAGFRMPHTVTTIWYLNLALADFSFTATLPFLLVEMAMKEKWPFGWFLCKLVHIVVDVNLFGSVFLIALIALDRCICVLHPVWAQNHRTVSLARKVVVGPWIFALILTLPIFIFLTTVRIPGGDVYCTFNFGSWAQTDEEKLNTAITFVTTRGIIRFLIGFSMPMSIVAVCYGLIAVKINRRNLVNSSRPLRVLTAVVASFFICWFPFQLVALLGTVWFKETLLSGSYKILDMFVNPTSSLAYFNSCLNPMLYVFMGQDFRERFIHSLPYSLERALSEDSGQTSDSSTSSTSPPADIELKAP
Kind of experiment: Single-cell resolution Ca2+ imaging, mFpr2. Particulars: 9 μM fMLF; single-cell Fura-2 Ca2+ imaging. In a few lines: as §1

Experiment [3] deals with T2, mFpr1 (Mus musculus, UniProt P33766).
T2 sequence (P33766 1-364): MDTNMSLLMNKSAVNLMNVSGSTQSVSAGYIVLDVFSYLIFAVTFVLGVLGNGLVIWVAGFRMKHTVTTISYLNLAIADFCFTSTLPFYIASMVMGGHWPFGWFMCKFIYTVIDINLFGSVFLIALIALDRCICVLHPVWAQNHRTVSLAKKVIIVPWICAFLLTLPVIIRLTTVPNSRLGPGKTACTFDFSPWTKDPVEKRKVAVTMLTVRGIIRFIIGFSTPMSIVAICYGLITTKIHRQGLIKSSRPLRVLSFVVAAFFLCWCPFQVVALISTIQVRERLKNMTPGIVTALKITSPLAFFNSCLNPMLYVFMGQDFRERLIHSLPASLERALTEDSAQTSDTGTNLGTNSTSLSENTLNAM
Put plainly: Single-cell resolution Ca2+ imaging, mFpr1. Conditions: 9 μM fMLF; single-cell Fura-2 Ca2+ imaging. In a few lines: as §1

Experiment [4] has as its target T2, mFpr1. Kind of experiment: FLIPR Ca2+ assay, HEK293T cells transfected with mFpr1 and Gα16.
Experiment [5] concerns the target T1, mFpr2. Kind of experiment: FLIPR Ca2+ assay, HEK293T cells transfected with mFpr2 and Gα16.
Experiment [6] relates to human receptors (hFPR1, hFPR2, hFPR3). Put plainly: FLIPR Ca2+ assay, human receptors. In a few lines: (§2)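 HEK293T PEAKrapid cells seeded on poly-D-lysine, transfected 24 h later (jetPEI) with receptor plus Gα16 in equal amounts, or empty vector for mock. After 48 h, loaded with 2 μM Fluo-4 AM and 50 μM probenecid for 2 h at room temperature in C1 buffer (HEPES, pH 7.2), then rinsed three times. About 50,000 cells per well on FLIPR; ligands in C1. Response is ΔF/F0 (peak over baseline), fitted with a variable-slope sigmoid.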

The next experiment has as its target T3, hFPR2 (Homo sapiens, UniProt P25090).
T3 sequence (P25090 1-351): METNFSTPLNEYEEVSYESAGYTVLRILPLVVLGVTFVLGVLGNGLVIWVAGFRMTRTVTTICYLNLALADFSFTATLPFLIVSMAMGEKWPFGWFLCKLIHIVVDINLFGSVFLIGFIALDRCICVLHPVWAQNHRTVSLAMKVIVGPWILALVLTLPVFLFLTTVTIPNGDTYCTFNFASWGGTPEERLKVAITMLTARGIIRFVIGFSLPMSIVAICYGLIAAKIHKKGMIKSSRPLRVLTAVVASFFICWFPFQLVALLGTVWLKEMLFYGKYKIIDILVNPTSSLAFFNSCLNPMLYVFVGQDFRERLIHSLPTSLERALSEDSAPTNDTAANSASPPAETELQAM
Kind of experiment: FLIPR Ca2+ assay, HEK293T cells transfected with hFPR2 and Gα16. Conditions: 1% DMSO.

A further experiment concerns the target T4, mFpr-rs1 (Mus musculus, UniProt O08790).
T4 sequence (O08790 1-351): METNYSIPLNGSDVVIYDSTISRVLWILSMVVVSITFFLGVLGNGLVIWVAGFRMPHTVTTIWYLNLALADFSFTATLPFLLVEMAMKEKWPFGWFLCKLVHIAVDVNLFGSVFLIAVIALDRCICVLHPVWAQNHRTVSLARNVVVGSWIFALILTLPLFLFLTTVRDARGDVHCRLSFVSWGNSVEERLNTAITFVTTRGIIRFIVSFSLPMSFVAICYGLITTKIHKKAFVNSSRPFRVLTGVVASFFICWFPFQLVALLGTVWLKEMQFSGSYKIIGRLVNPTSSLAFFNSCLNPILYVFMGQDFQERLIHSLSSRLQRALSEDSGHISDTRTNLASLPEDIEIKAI
Kind of experiment: FLIPR Ca2+ assay, HEK293T cells transfected with mFpr-rs1 and Gα16.

For another experiment, the system named is mock-transfected cells. Put plainly: FLIPR Ca2+ assay, mock-transfected negative control. Conditions: mock-transfected negative controls; different kinetics. In a few lines: as §2

In the case of “N-formylmethionine-leucine-phenylalanine [fMLF]”, the “activation by fMLF (in words)” value in experiment [1] is “did not respond”; on mFpr2 [2], “could be activated”; on mFpr1 [3], “could be activated”.

Take “H-RIHIGPGRALYTT-OH [V3gp120 HIV (BK-130)]”: on mFpr1 [4], the concentration giving a half-maximal response (EC50) (commonly the concentration at which the effect is half-maximal) is 4.5 µM. Moreover, the activation threshold at mFpr1 [4] (FLIPR Ca2+) is ~1 µM. For the same molecule, the “subtype selectivity (in words)” value on mFpr1 [4] (mFpr1 versus mFpr2, FLIPR Ca2+) is given as “strongly preferential activators of mFpr1”. Besides, at mFpr2 [5] (weak activation), the “concentrations at which only a weak activation was seen” value was ≥ 30 µM.

On to “Ac2-26: classical Fpr agonist purchased from Tocris (Ac-AMVSEFLKQAWFIENEEQEYVQTVK; UniProt P04083 2-26, looked up, fragment)”, for which the “Ca2+ response (in words)” value in experiment [6] is on record as “robust Ca^2+ elevations”.

With `C[S+](C)[O-]` [DMSO, dimethyl sulfoxide], the saturation reached at at mFpr1 [4] (DMSO concentration, FLIPR Ca2+) is recorded as ~3%; at mFpr2 [5] (DMSO concentration), ~3%. Besides, the threshold of activation is ~0.1% on mFpr1 [4] (DMSO concentration, FLIPR Ca2+) and ~0.1% on mFpr2 [5] (DMSO concentration). In addition, the “receptor activation (in words)” value was “susceptible” at hFPR2 and “but not mFpr-rs1” at mFpr-rs1. Besides, the “concentrations giving unspecific DMSO-dependent signals” value in the experiment with mock-transfected cells is given as > 2%.
